Test results: ChEMBL document CHEMBL4689842, “EUbOPEN Chemogenomics Library wave 1” (2021)

Columns and labels:
Fibroblast = test: Incucyte cell viability with human fibroblast; assay type: toxicity, cell-based; details: 10 µM, compound concentration 10 uM; note: filed as whole numbers so only -1 and 0 and 1 occur
HEK-293T = test: Multiplex assay against HEK293T; assay type: toxicity, cell-based; details: human;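 for Population Tubulin-Different-Phenotype (%): share of the cells with healthy nuclei that show this phenotype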
In short: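 Live cells were stained at seeding with Hoechst33342, BioTracker Green Microtubule Cytoskeleton Dye, MitoTracker Red and Annexin V Alexa Fluor 680. Following compound addition, they were imaged on a CQ1 microscope at 37°C and 5% CO2 and gated by CellPathfinder machine learning into Hoechst high-intensity objects or normal cells, with normal cells split into healthy, pyknosed or fragmented nuclei and pyknosed cells into mitotic or apoptotic. Tubulin, mitochondrial-mass and membrane-permeability phenotypes are per cents of healthy-nucleus cells.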

[1] = 0 h, replicate number 2, timepoint 0 hours
[2] = 24 h, replicate number 1, timepoint 24 hours
[3] = 12 h, 1 µM, compound concentration 1 uM, replicate 1
[4] = 12 h, 1 µM, compound concentration 1 uM, replicate 2
[5] = 12 h, 10 µM, compound concentration 10 uM, replicate 1
[6] = 12 h, 10 µM, compound concentration 10 uM, replicate 2
[7] = 24 h, 1 µM, compound concentration 1 uM, replicate 1
[8] = 24 h, 1 µM, compound concentration 1 uM, replicate 2
[9] = 24 h, 10 µM, compound concentration 10 uM, replicate 1
[10] = 24 h, 10 µM, compound concentration 10 uM, replicate 2
[11] = 48 h, 1 µM, compound concentration 1 uM, replicate 1
[12] = 48 h, 1 µM, compound concentration 1 uM, replicate 2
[13] = 48 h, 10 µM, compound concentration 10 uM, replicate 1
[14] = 48 h, 10 µM, compound concentration 10 uM, replicate 2

## CCCc1cc(C)[nH]c(=O)c1CNC(=O)c1cc(-c2ccc(N3CCN(C(C)C)CC3)nc2)cc2c1cnn2C(C)C
Fibroblast; [1]
  Growth Rate: 0
Fibroblast; 6 h, replicate number 1, timepoint 6 hours
  Growth Rate: 0
Fibroblast; 12 h, replicate number 1, timepoint 12 hours
  Growth Rate: 0
Fibroblast; 12 h, replicate number 2, timepoint 12 hours
  Growth Rate: 1
Fibroblast; 18 h, replicate number 1, timepoint 18 hours
  Growth Rate: 0
Fibroblast; [2]
  Growth Rate: 0
HEK-293T; [3]
  Population Apoptotic (%): 63%
  Population Fragmented Nuclei (%): 13%
  Population Healthy Nuclei (%): 25%
  Population Hoechst High Intensity Objects (%): 13%
  Population Membrane Permeable-Phenotype (%): 9%
  Population Mitochondria Different-Phenotype (%): 97%
  Population Mitotic Cells (%): 36%
  Population Normal (%): 86%
  Population Pyknosed Nuclei (%): 60%
  Population Tubulin-Different-Phenotype (%): 86%
  Total Cell Count: 193
HEK-293T; [4]
  Population Apoptotic (%): 51%
  Population Fragmented Nuclei (%): 4%
  Population Healthy Nuclei (%): 27%
  Population Hoechst High Intensity Objects (%): 3%
  Population Membrane Permeable-Phenotype (%): 3%
  Population Mitochondria Different-Phenotype (%): 87%
  Population Mitotic Cells (%): 48%
  Population Normal (%): 96%
  Population Pyknosed Nuclei (%): 67%
  Population Tubulin-Different-Phenotype (%): 94%
  Total Cell Count: 200
HEK-293T; [5]
  Population Apoptotic (%): 94%
  Population Fragmented Nuclei (%): 9%
  Population Healthy Nuclei (%): 20%
  Population Hoechst High Intensity Objects (%): 20%
  Population Membrane Permeable-Phenotype (%): 2%
  Population Mitochondria Different-Phenotype (%): 97%
  Population Mitotic Cells (%): 5%
  Population Normal (%): 79%
  Population Pyknosed Nuclei (%): 69%
  Population Tubulin-Different-Phenotype (%): 89%
  Total Cell Count: 231
HEK-293T; [6]
  Population Apoptotic (%): 96%
  Population Fragmented Nuclei (%): 5%
  Population Healthy Nuclei (%): 12%
  Population Hoechst High Intensity Objects (%): 8%
  Population Membrane Permeable-Phenotype (%): 11%
  Population Mitochondria Different-Phenotype (%): 94%
  Population Mitotic Cells (%): 3%
  Population Normal (%): 91%
  Population Pyknosed Nuclei (%): 82%
  Population Tubulin-Different-Phenotype (%): 100%
  Total Cell Count: 151
HEK-293T; [7]
  Population Apoptotic (%): 79%
  Population Fragmented Nuclei (%): 11%
  Population Healthy Nuclei (%): 26%
  Population Hoechst High Intensity Objects (%): 17%
  Population Membrane Permeable-Phenotype (%): 4%
  Population Mitochondria Different-Phenotype (%): 97%
  Population Mitotic Cells (%): 20%
  Population Normal (%): 82%
  Population Pyknosed Nuclei (%): 62%
  Population Tubulin-Different-Phenotype (%): 97%
  Total Cell Count: 190
HEK-293T; [8]
  Population Apoptotic (%): 57%
  Population Fragmented Nuclei (%): 2%
  Population Healthy Nuclei (%): 52%
  Population Hoechst High Intensity Objects (%): 3%
  Population Membrane Permeable-Phenotype (%): 6%
  Population Mitochondria Different-Phenotype (%): 94%
  Population Mitotic Cells (%): 42%
  Population Normal (%): 96%
  Population Pyknosed Nuclei (%): 45%
  Population Tubulin-Different-Phenotype (%): 94%
  Total Cell Count: 239
HEK-293T; [9]
  Population Apoptotic (%): 91%
  Population Fragmented Nuclei (%): 15%
  Population Healthy Nuclei (%): 16%
  Population Hoechst High Intensity Objects (%): 19%
  Population Mitochondria Different-Phenotype (%): 96%
  Population Mitotic Cells (%): 8%
  Population Normal (%): 80%
  Population Pyknosed Nuclei (%): 68%
  Population Tubulin-Different-Phenotype (%): 77%
  Total Cell Count: 236
HEK-293T; [10]
  Population Apoptotic (%): 98%
  Population Fragmented Nuclei (%): 4%
  Population Healthy Nuclei (%): 20%
  Population Hoechst High Intensity Objects (%): 14%
  Population Membrane Permeable-Phenotype (%): 3%
  Population Mitochondria Different-Phenotype (%): 100%
  Population Mitotic Cells (%): 1%
  Population Normal (%): 85%
  Population Pyknosed Nuclei (%): 74%
  Population Tubulin-Different-Phenotype (%): 81%
  Total Cell Count: 151
HEK-293T; [11]
  Population Apoptotic (%): 75%
  Population Fragmented Nuclei (%): 19%
  Population Healthy Nuclei (%): 46%
  Population Hoechst High Intensity Objects (%): 9%
  Population Membrane Permeable-Phenotype (%): 0%
  Population Mitochondria Different-Phenotype (%): 96%
  Population Mitotic Cells (%): 24%
  Population Normal (%): 90%
  Population Pyknosed Nuclei (%): 33%
  Population Tubulin-Different-Phenotype (%): 86%
  Total Cell Count: 241
HEK-293T; [12]
  Population Apoptotic (%): 69%
  Population Fragmented Nuclei (%): 6%
  Population Healthy Nuclei (%): 68%
  Population Hoechst High Intensity Objects (%): 2%
  Population Membrane Permeable-Phenotype (%): 1%
  Population Mitochondria Different-Phenotype (%): 77%
  Population Mitotic Cells (%): 30%
  Population Normal (%): 97%
  Population Pyknosed Nuclei (%): 25%
  Population Tubulin-Different-Phenotype (%): 91%
  Total Cell Count: 327
HEK-293T; [13]
  Population Apoptotic (%): 95%
  Population Fragmented Nuclei (%): 20%
  Population Healthy Nuclei (%): 10%
  Population Hoechst High Intensity Objects (%): 28%
  Population Membrane Permeable-Phenotype (%): 5%
  Population Mitochondria Different-Phenotype (%): 94%
  Population Mitotic Cells (%): 4%
  Population Normal (%): 71%
  Population Pyknosed Nuclei (%): 68%
  Population Tubulin-Different-Phenotype (%): 61%
  Total Cell Count: 241
HEK-293T; [14]
  Population Apoptotic (%): 98%
  Population Fragmented Nuclei (%): 5%
  Population Healthy Nuclei (%): 31%
  Population Hoechst High Intensity Objects (%): 27%
  Population Membrane Permeable-Phenotype (%): 2%
  Population Mitochondria Different-Phenotype (%): 100%
  Population Mitotic Cells (%): 1%
  Population Normal (%): 72%
  Population Pyknosed Nuclei (%): 62%
  Population Tubulin-Different-Phenotype (%): 55%
  Total Cell Count: 148

## NC(=O)c1ccc2nc(-c3ccc(C4(N)CCC4)cc3)c(-c3ccccc3)n2n1 [BAY-1125976]
Fibroblast; 0 h, replicate number 1, timepoint 0 hours
  Growth Rate: 1
Fibroblast; [1]
  Growth Rate: 0
Fibroblast; [2]
  Growth Rate: 1
HEK-293T; [3]
  Population Apoptotic (%): 22%
  Population Healthy Nuclei (%): 67%
  Population Hoechst High Intensity Objects (%): 16%
  Population Mitochondria Different-Phenotype (%): 12%
  Population Mitotic Cells (%): 77%
  Population Normal (%): 83%
  Population Pyknosed Nuclei (%): 17%
  Population Tubulin-Different-Phenotype (%): 26%
  Total Cell Count: 688
HEK-293T; [4]
  Population Apoptotic (%): 10%
  Population Fragmented Nuclei (%): 4%
  Population Healthy Nuclei (%): 87%
  Population Hoechst High Intensity Objects (%): 4%
  Population Mitochondria Different-Phenotype (%): 17%
  Population Mitotic Cells (%): 89%
  Population Normal (%): 95%
  Population Tubulin-Different-Phenotype (%): 38%
  Total Cell Count: 1223
HEK-293T; [5]
  Population Apoptotic (%): 19%
  Population Fragmented Nuclei (%): 17%
  Population Healthy Nuclei (%): 62%
  Population Hoechst High Intensity Objects (%): 15%
  Population Mitochondria Different-Phenotype (%): 5%
  Population Mitotic Cells (%): 80%
  Population Normal (%): 84%
  Population Pyknosed Nuclei (%): 19%
  Population Tubulin-Different-Phenotype (%): 5%
  Total Cell Count: 611
HEK-293T; [6]
  Population Apoptotic (%): 12%
  Population Fragmented Nuclei (%): 7%
  Population Healthy Nuclei (%): 87%
  Population Hoechst High Intensity Objects (%): 2%
  Population Mitochondria Different-Phenotype (%): 8%
  Population Mitotic Cells (%): 87%
  Population Normal (%): 97%
  Population Pyknosed Nuclei (%): 4%
  Total Cell Count: 1764
HEK-293T; [7]
  Population Apoptotic (%): 32%
  Population Hoechst High Intensity Objects (%): 15%
  Population Mitochondria Different-Phenotype (%): 9%
  Population Mitotic Cells (%): 67%
  Population Normal (%): 84%
  Population Pyknosed Nuclei (%): 10%
  Population Tubulin-Different-Phenotype (%): 44%
  Total Cell Count: 691
HEK-293T; [8]
  Population Apoptotic (%): 10%
  Population Fragmented Nuclei (%): 19%
  Population Healthy Nuclei (%): 76%
  Population Hoechst High Intensity Objects (%): 4%
  Population Mitochondria Different-Phenotype (%): 5%
  Population Mitotic Cells (%): 89%
  Population Normal (%): 95%
  Population Pyknosed Nuclei (%): 3%
  Population Tubulin-Different-Phenotype (%): 42%
  Total Cell Count: 1875
HEK-293T; [9]
  Population Apoptotic (%): 26%
  Population Healthy Nuclei (%): 77%
  Population Hoechst High Intensity Objects (%): 11%
  Population Mitochondria Different-Phenotype (%): 4%
  Population Mitotic Cells (%): 73%
  Population Normal (%): 88%
  Population Pyknosed Nuclei (%): 8%
  Population Tubulin-Different-Phenotype (%): 8%
  Total Cell Count: 699
HEK-293T; [10]
  Population Apoptotic (%): 6%
  Population Fragmented Nuclei (%): 23%
  Population Healthy Nuclei (%): 74%
  Population Hoechst High Intensity Objects (%): 3%
  Population Mitochondria Different-Phenotype (%): 1%
  Population Mitotic Cells (%): 93%
  Population Normal (%): 96%
  Population Pyknosed Nuclei (%): 2%
  Population Tubulin-Different-Phenotype (%): 6%
  Total Cell Count: 3086
